Measurements published in ChEMBL document CHEMBL2157880, “Synthesis, antimycobacterial and antibacterial activity of ciprofloxacin derivatives containing a N-substituted benzyl moiety” (2012).
Converted amounts (≈) assume the structure as drawn.

What follows are compounds tested on Enterococcus faecalis (assay: Antibacterial activity against Enterococcus faecalis 10-7 after 18 to 24 hrs by NCCLS method).
Format: functional
Outline: (§1)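 Standard NCCLS (M100-S11) MIC testing against Gram-positive and Gram-negative strains. Plates were incubated at 35 °C for 18–24 h. The MIC was read as the lowest concentration giving complete inhibition of visible bacterial growth.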

SMILES	MIC [µg/mL]
O=C(O)c1cn(C2CC2)c2cc(N3CCN(Cc4ccc5c(c4)OCCO5)CC3)c(F)cc2c1=O	32 (≈ 66.7 µM)

These compounds were tested on Escherichia coli (assay: Antibacterial activity against Escherichia coli 10-2 after 18 to 24 hrs by NCCLS method).
Format: functional
Outline: as §1

SMILES	MIC [µg/mL]
O=C(O)c1cn(C2CC2)c2cc(N3CCN(Cc4ccc5c(c4)OCCO5)CC3)c(F)cc2c1=O	128 (≈ 267 µM)

What follows are compounds tested on Klebsiella pneumoniae (assay: Antibacterial activity against extended spectrum beta-lactamases producing Klebsiella pneumoniae 10-1 after 18 to 24 hrs by NCCLS method).
Format: functional
Outline: as §1

SMILES	MIC [µg/mL]
O=C(O)c1cn(C2CC2)c2cc(N3CCN(Cc4ccc5c(c4)OCCO5)CC3)c(F)cc2c1=O	> 128

Each compound was assayed on Pseudomonas aeruginosa (assay: Antibacterial activity against Pseudomonas aeruginosa 10-18 after 18 to 24 hrs by NCCLS method).
Format: functional
Outline: as §1

SMILES	MIC [µg/mL]
O=C(O)c1cn(C2CC2)c2cc(N3CCN(Cc4ccc5c(c4)OCCO5)CC3)c(F)cc2c1=O	16 (≈ 33.4 µM)

What follows are compounds tested on Escherichia coli (assay: Antibacterial activity against extended spectrum beta-lactamases producing Escherichia coli 10-2 after 18 to 24 hrs by NCCLS method).
Format: functional
Outline: as §1

SMILES	MIC [µg/mL]
O=C(O)c1cn(C2CC2)c2cc(N3CCN(Cc4ccc5c(c4)OCCO5)CC3)c(F)cc2c1=O	> 128

These compounds were tested on Staphylococcus aureus (assay: Antibacterial activity against methicillin-sensitive Staphylococcus aureus 10-11 after 18 to 24 hrs by NCCLS method).
Format: functional
Outline: as §1

SMILES	MIC [µg/mL]
O=C(O)c1cn(C2CC2)c2cc(N3CCN(Cc4ccc5c(c4)OCCO5)CC3)c(F)cc2c1=O	0.25 (≈ 0.521 µM)

What follows are compounds tested on Pseudomonas aeruginosa (assay: Antibacterial activity against Pseudomonas aeruginosa 10-5 after 18 to 24 hrs by NCCLS method).
Format: functional
Outline: as §1

SMILES	MIC [µg/mL]
O=C(O)c1cn(C2CC2)c2cc(N3CCN(Cc4ccc5c(c4)OCCO5)CC3)c(F)cc2c1=O	16 (≈ 33.4 µM)

What follows are compounds tested on Mycobacterium tuberculosis (assay: Antimycobacterial activity against Mycobacterium tuberculosis H37Rv ATCC 27294 by microplate alamar blue assay).
Format: functional
Outline: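 Microplate Alamar Blue fluorescence assay on strain H37Rv ATCC 27294. MIC was the lowest concentration cutting fluorescence by ≥90% against the mean of replicate bacterium-only controls.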

SMILES	MIC [µg/mL]
O=C(O)c1cn(C2CC2)c2cc(N3CCN(Cc4ccc5c(c4)OCCO5)CC3)c(F)cc2c1=O	2 (≈ 4.17 µM)

These compounds were tested on Staphylococcus epidermidis (assay: Antibacterial activity against methicillin-sensitive Staphylococcus epidermidis 10-11 after 18 to 24 hrs by NCCLS method).
Format: functional
Outline: as §1

SMILES	MIC [µg/mL]
O=C(O)c1cn(C2CC2)c2cc(N3CCN(Cc4ccc5c(c4)OCCO5)CC3)c(F)cc2c1=O	0.5 (≈ 1.04 µM)

What follows are compounds tested on Enterococcus faecalis (assay: Antibacterial activity against Enterococcus faecalis 10-6 after 18 to 24 hrs by NCCLS method).
Format: functional
Outline: as §1

SMILES	MIC [µg/mL]
O=C(O)c1cn(C2CC2)c2cc(N3CCN(Cc4ccc5c(c4)OCCO5)CC3)c(F)cc2c1=O	32 (≈ 66.7 µM)

These compounds were tested on Escherichia coli (assay: Antibacterial activity against extended spectrum beta-lactamases producing Escherichia coli 10-3 after 18 to 24 hrs by NCCLS method).
Format: functional
Outline: as §1

SMILES	MIC [µg/mL]
O=C(O)c1cn(C2CC2)c2cc(N3CCN(Cc4ccc5c(c4)OCCO5)CC3)c(F)cc2c1=O	> 128

These compounds were tested on Staphylococcus aureus (assay: Antibacterial activity against methicillin-sensitive Staphylococcus aureus 10-14 after 18 to 24 hrs by NCCLS method).
Format: functional
Outline: as §1

SMILES	MIC [µg/mL]
O=C(O)c1cn(C2CC2)c2cc(N3CCN(Cc4ccc5c(c4)OCCO5)CC3)c(F)cc2c1=O	0.5 (≈ 1.04 µM)

These compounds were tested on Escherichia coli (assay: Antibacterial activity against extended spectrum beta-lactamases producing Escherichia coli 10-4 after 18 to 24 hrs by NCCLS method).
Format: functional
Outline: as §1

SMILES	MIC [µg/mL]
O=C(O)c1cn(C2CC2)c2cc(N3CCN(Cc4ccc5c(c4)OCCO5)CC3)c(F)cc2c1=O	128 (≈ 267 µM)

Each compound was assayed on Staphylococcus epidermidis (assay: Antibacterial activity against methicillin-resistant Staphylococcus epidermidis 10-10 after 18 to 24 hrs by NCCLS method).
Format: functional
Outline: (§2)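 Incubated at 35 °C for 18–24 h under NCCLS (M100-S11) standards. MIC was read as the lowest concentration giving complete inhibition of visible bacterial growth.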

SMILES	MIC [µg/mL]
O=C(O)c1cn(C2CC2)c2cc(N3CCN(Cc4ccc5c(c4)OCCO5)CC3)c(F)cc2c1=O	8 (≈ 16.7 µM)

The compounds below were run on Staphylococcus epidermidis (assay: Antibacterial activity against methicillin-resistant Staphylococcus epidermidis 10-13 after 18 to 24 hrs by NCCLS method).
Format: functional
Outline: as §2

SMILES	MIC [µg/mL]
O=C(O)c1cn(C2CC2)c2cc(N3CCN(Cc4ccc5c(c4)OCCO5)CC3)c(F)cc2c1=O	16 (≈ 33.4 µM)

These compounds were tested on Klebsiella pneumoniae (assay: Antibacterial activity against extended spectrum beta-lactamases producing Klebsiella pneumoniae 10-2 after 18 to 24 hrs by NCCLS method).
Format: functional
Outline: as §1

SMILES	MIC [µg/mL]
O=C(O)c1cn(C2CC2)c2cc(N3CCN(Cc4ccc5c(c4)OCCO5)CC3)c(F)cc2c1=O	> 128

The compounds below were run on Staphylococcus aureus (assay: Antibacterial activity against methicillin-resistant Staphylococcus aureus 10-11 after 18 to 24 hrs by NCCLS method).
Format: functional
Outline: as §2

SMILES	MIC [µg/mL]
O=C(O)c1cn(C2CC2)c2cc(N3CCN(Cc4ccc5c(c4)OCCO5)CC3)c(F)cc2c1=O	16 (≈ 33.4 µM)

What follows are compounds tested on Klebsiella pneumoniae (assay: Antibacterial activity against Klebsiella pneumoniae 10-3 after 18 to 24 hrs by NCCLS method).
Format: functional
Outline: as §1

SMILES	MIC [µg/mL]
O=C(O)c1cn(C2CC2)c2cc(N3CCN(Cc4ccc5c(c4)OCCO5)CC3)c(F)cc2c1=O	8 (≈ 16.7 µM)

These compounds were tested on Pseudomonas aeruginosa (assay: Antibacterial activity against Pseudomonas aeruginosa 10-20 after 18 to 24 hrs by NCCLS method).
Format: functional
Outline: as §1

SMILES	MIC [µg/mL]
O=C(O)c1cn(C2CC2)c2cc(N3CCN(Cc4ccc5c(c4)OCCO5)CC3)c(F)cc2c1=O	32 (≈ 66.7 µM)
